Source: ChEMBL document CHEMBL5661986, “Discovery of the SMYD3 Inhibitor BAY-6035 Using Thermal Shift Assay (TSA)-Based High-Throughput Screening” (SLAS Discov, 2021)
≈ marks a conversion by molar mass, not a printed value. Calls of active or inactive are those of the source. The rule behind the calls is not given here.

What was measured:
[1] = target: T1, Histone-lysine N-methyltransferase SMYD3 (Homo sapiens, UniProt Q9H7B4); assay: Binding affinity to biotinylated SMYD3 (unknown origin) assessed as dissociation constant using S-adenosyl-l-methionine as substrate by surface plasmon resonance analysis
T1 sequence (Q9H7B4 whole entry): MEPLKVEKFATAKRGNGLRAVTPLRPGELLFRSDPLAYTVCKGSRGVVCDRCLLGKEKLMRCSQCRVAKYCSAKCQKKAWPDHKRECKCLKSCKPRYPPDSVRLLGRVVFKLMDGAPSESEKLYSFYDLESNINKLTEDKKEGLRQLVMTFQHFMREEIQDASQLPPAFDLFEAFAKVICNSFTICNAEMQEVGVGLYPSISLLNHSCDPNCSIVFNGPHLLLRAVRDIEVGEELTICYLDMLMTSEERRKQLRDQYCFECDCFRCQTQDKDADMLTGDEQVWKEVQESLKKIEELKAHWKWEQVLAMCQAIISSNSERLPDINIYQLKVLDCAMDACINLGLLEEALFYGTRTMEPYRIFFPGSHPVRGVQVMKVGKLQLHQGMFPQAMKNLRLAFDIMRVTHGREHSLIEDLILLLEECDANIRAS
Method in brief: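 Biotinylated SMYD3 (aa 1–428) captured (~4700 RU) on streptavidin chip, empty reference flow cell; 25 °C; running buffer 20 mM HEPES pH 7.4, 150 mM NaCl, 3 mM EDTA, 0.05% Tween-20, 2% DMSO, plus 50 µM SAM. Single-cycle kinetics, five concentrations 25–2000 nM, 60 s contact, 300 s dissociation, 30 µL/min; triplicate.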

[2] = target: Histone-lysine N-methyltransferase SETDB1 (Homo sapiens) (UniProt Q15047); assay: Inhibition of SETDB1 (unknown origin)
[3] = target: Platelet-derived growth factor receptor beta (Homo sapiens, UniProt P09619); assay: Inhibition of PDGFR beta (unknown origin)
SUD4 = assay: Antiproliferative activity against human SU-DHL-4 cells assessed as inhibition of cell viability measured for 3 to 5 days by alamar blue staining based assay; type: functional
[4] = target: Histone-lysine N-methyltransferase ASH1L (Homo sapiens) (UniProt Q9NR48); assay: Inhibition of ASH1L (unknown origin)
[5] = target: METTL3/METTL14 (Homo sapiens) (UniProt Q86U44+Q9HCE5); assay: Inhibition of METTL3/METTL14 (unknown origin); type: protein-complex assay
[6] = target: Vascular endothelial growth factor receptor 2 (Homo sapiens, UniProt P35968); assay: Inhibition of KDR (unknown origin) by HTRF assay
[7] = target: Epidermal growth factor receptor (Homo sapiens, UniProt P00533); assay: Inhibition of EGFR (unknown origin) in presence of ATP
[8] = Kinetic solubility of the compound at pH 6.5; type: physicochemical; settings: buffer, read-out: Kinetic_solubility
[9] = target: Histone-lysine N-methyltransferase SUV39H2 (Homo sapiens) (UniProt Q9H5I1); assay: Inhibition of SUV39H2 (unknown origin)
Sequence of Histone-lysine N-methyltransferase SUV39H2 (Homo sapiens) (Q9H5I1 whole entry): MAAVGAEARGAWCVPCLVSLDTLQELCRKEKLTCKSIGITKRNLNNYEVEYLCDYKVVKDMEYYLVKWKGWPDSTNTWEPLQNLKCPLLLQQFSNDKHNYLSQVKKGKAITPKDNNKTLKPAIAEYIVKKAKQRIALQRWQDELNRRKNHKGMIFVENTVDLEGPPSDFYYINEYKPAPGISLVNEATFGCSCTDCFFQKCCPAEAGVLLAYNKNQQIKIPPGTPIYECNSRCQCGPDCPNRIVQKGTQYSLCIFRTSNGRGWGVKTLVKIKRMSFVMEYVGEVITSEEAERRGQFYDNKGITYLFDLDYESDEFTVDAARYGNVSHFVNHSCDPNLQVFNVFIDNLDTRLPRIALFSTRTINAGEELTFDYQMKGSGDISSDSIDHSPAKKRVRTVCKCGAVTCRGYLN

[10] = Antiproliferative activity against human NCI-H2110 cells assessed as inhibition of cell viability measured for 3 to 5 days by alamar blue staining based assay; type: functional
[11] = target: MAP kinase-interacting serine/threonine-protein kinase 1 (Homo sapiens, UniProt Q9BUB5); assay: Inhibition of MKNK1 (unknown origin) in presence of ATP
Sequence of MAP kinase-interacting serine/threonine-protein kinase 1 (Q9BUB5 whole entry): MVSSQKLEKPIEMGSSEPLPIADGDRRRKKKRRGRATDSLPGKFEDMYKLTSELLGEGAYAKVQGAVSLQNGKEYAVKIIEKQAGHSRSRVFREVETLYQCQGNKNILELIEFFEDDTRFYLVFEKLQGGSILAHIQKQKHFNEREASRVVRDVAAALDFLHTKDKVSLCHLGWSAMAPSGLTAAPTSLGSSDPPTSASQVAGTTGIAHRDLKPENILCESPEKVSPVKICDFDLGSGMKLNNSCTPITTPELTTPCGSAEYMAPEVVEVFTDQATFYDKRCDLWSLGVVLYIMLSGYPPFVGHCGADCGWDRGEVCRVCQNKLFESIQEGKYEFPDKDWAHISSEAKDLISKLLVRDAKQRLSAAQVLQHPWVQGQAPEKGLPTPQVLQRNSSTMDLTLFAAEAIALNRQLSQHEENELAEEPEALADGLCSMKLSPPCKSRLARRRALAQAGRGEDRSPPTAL

[12] = target: T2, Histone-lysine N-methyltransferase SMYD3 (Homo sapiens) (UniProt Q9H7B4); assay: Inhibition of SMYD3 (unknown origin)
T2 sequence (whole entry): T1 sequence (Q9H7B4 whole entry)
Method in brief: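 Recombinant human SMYD3 (aa 1–428, E. coli-expressed, His tag removed by TEV) at 10 nM. Reaction with 335 nM ³H-SAM and 15 µM biotinylated MAP3K2(249–273) peptide in 20 mM Tris pH 9, 2.5 mM DTT, 0.01% Triton X-100, 40 min at 23 °C. GuHCl quench, then SPA count of incorporated radioactivity. Quadruplicates normalized to DMSO and no-enzyme controls; IC50 from four-parameter logistic fit.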

[13] = target: Protein arginine N-methyltransferase 3 (Homo sapiens) (UniProt O60678); assay: Inhibition of PRMT3 (unknown origin)
Sequence of Protein arginine N-methyltransferase 3 (Homo sapiens) (O60678 2-531 limits assumed): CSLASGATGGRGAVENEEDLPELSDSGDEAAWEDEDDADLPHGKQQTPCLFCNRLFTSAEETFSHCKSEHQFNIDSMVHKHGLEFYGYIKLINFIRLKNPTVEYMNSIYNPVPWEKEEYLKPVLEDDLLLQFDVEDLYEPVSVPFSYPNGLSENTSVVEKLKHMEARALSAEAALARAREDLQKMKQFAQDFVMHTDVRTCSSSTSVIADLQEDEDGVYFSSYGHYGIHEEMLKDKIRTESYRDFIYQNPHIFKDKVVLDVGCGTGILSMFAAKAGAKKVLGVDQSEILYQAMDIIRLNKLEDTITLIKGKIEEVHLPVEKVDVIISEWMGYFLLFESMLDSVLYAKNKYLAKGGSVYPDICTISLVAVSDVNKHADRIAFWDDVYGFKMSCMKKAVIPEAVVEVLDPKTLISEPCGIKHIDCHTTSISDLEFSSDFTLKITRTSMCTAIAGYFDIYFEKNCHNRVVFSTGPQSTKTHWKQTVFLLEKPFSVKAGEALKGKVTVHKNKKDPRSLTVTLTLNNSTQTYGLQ

[14] = target: Histone-lysine N-methyltransferase SETD2 (Homo sapiens) (UniProt Q9BYW2); assay: Inhibition of SETD2 (unknown origin)
Sequence of Histone-lysine N-methyltransferase SETD2 (Homo sapiens) (Q9BYW2 whole entry): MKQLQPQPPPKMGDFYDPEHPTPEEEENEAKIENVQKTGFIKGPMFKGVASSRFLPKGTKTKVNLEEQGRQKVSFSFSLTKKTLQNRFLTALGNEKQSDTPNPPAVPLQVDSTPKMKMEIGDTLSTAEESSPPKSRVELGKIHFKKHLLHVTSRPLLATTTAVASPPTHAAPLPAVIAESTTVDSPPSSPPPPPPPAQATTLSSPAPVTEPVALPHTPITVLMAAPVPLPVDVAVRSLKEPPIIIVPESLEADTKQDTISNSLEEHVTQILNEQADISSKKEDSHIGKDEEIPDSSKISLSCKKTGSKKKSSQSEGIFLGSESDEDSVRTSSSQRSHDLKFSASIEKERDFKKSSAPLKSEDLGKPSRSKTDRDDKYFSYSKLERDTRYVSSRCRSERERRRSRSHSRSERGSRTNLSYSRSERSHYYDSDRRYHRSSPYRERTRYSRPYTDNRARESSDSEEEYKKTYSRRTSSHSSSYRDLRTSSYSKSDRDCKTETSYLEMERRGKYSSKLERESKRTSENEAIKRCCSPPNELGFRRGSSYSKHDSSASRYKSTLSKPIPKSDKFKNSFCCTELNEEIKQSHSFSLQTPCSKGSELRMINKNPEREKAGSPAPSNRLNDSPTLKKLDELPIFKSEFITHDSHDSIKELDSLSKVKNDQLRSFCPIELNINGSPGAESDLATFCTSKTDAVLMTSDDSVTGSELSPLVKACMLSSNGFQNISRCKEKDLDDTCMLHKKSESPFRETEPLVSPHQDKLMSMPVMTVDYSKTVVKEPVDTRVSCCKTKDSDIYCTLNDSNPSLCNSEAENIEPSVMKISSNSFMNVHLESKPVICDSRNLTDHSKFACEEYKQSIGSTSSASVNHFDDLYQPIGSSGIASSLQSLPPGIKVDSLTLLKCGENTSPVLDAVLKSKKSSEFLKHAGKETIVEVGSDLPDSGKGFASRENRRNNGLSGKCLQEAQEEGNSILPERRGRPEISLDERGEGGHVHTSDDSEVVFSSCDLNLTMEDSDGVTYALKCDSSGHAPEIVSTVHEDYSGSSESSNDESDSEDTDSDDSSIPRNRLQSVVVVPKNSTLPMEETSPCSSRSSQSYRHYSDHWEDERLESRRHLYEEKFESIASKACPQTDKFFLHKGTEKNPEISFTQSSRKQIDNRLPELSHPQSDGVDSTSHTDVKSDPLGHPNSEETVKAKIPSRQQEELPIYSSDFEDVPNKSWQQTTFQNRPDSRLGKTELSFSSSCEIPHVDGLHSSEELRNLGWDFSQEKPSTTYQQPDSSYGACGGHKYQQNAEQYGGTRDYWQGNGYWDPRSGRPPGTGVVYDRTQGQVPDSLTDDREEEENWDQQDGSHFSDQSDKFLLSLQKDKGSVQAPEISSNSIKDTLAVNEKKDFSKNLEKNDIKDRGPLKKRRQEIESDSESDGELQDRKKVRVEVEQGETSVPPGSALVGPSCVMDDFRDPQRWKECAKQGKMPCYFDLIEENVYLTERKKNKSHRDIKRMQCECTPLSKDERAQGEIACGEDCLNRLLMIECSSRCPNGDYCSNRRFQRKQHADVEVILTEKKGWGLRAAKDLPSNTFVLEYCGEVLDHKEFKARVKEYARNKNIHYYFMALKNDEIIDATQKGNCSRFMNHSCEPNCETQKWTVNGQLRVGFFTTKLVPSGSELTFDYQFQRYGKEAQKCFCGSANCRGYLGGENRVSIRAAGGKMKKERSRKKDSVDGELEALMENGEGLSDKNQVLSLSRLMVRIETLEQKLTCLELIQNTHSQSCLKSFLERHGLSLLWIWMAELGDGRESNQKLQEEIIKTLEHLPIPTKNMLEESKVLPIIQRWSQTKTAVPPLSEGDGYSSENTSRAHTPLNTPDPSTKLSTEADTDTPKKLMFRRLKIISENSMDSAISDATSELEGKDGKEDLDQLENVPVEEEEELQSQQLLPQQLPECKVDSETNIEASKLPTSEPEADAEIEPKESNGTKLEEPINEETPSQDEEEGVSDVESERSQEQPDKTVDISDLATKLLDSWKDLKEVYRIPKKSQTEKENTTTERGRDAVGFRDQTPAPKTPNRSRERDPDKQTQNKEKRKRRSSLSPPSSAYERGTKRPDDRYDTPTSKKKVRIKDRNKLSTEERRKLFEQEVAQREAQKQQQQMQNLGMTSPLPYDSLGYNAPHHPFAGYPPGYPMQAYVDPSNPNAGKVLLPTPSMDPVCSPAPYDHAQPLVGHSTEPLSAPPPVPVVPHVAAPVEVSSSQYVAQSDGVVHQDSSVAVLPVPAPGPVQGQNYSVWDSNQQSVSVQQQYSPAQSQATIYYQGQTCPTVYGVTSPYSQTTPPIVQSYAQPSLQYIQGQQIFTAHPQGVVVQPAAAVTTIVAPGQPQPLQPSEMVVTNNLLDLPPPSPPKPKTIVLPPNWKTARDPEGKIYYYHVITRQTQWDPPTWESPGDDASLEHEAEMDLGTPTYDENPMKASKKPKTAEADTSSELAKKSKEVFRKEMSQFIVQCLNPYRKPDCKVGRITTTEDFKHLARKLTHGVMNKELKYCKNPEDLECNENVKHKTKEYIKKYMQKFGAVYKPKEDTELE

[15] = target: Mitotic checkpoint serine/threonine-protein kinase BUB1 (Homo sapiens, UniProt O43683); assay: Inhibition of Bub1 (unknown origin) in presence of ATP
[16] = target: T2, Histone-lysine N-methyltransferase SMYD3 (Homo sapiens); assay: Binding affinity to recombinant human SMYD3 expressed in Escherichia coli assessed as change in entropy at 0.3 mM by isothermal titration calorimetry
Method in brief: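 Syringe held compound at 0.3 mM in 20 mM HEPES pH 7.4, 150 mM NaCl, 0.005% Tween 20, 2.5% DMSO; eight 4 µL injections at 180 s intervals into SMYD3.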

[17] = target: Mitogen-activated protein kinase kinase kinase kinase 1 (Homo sapiens, UniProt Q92918); assay: Inhibition of MAP4K1 (unknown origin) by competition binding assay
Sequence of Mitogen-activated protein kinase kinase kinase kinase 1 (Q92918 whole entry): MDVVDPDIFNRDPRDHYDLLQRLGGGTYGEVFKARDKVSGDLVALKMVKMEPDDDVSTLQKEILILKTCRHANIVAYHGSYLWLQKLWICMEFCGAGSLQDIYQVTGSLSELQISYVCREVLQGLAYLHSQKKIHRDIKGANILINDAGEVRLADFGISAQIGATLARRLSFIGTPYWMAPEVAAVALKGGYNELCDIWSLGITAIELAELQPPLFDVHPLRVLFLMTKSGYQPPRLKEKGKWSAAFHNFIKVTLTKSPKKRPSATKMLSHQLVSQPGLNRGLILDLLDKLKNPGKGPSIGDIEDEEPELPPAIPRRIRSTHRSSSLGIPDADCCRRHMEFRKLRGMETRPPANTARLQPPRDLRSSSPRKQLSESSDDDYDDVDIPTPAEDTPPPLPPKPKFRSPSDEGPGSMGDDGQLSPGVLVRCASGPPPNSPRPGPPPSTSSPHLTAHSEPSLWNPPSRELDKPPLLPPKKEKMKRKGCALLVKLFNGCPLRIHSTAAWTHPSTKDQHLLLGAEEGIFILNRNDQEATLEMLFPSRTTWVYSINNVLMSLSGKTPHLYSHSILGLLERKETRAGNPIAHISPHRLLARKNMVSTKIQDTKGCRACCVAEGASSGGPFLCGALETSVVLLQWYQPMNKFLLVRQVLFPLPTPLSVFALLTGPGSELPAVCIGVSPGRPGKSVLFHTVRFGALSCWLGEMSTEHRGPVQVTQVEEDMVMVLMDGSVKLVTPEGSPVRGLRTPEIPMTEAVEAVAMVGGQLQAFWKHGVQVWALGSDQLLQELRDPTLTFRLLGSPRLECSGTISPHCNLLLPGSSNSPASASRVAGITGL

[18] = target: Histone-lysine N-methyltransferase KMT5B (Homo sapiens) (UniProt Q4FZB7); assay: Inhibition of SUV420H1 (unknown origin)
[19] = target: Histone-lysine N-methyltransferase NSD3 (Homo sapiens) (UniProt Q9BZ95); assay: Inhibition of NSD3 (unknown origin)
[20] = target: Histone acetyltransferase p300 (Homo sapiens) (UniProt Q09472); assay: Inhibition of EP300 (unknown origin)
HaCaT = assay: Antiproliferative activity against human HaCaT cells assessed as inhibition of cell viability measured for 3 to 5 days by alamar blue staining based assay; type: functional
[21] = target: Interleukin-1 receptor-associated kinase 1 (Homo sapiens, UniProt P51617); assay: Inhibition of IRAK1 (unknown origin) in presence of ATP
[22] = target: T2, Histone-lysine N-methyltransferase SMYD3 (Homo sapiens); settings: dose 120.0 µM
Homo sapiens = species on record: Homo sapiens; assay: Selectivity ratio of IC50 for recombinant human SMYD3 to the IC50 for inhibition of SMYD3- dependent MAP3K2 methylation
[23] = target: Mitogen-activated protein kinase 14 (Homo sapiens, UniProt Q16539); assay: Inhibition of p38alpha (unknown origin) by competition binding assay
[24] = target: Serine/threonine-protein kinase 4 (Homo sapiens, UniProt Q13043); assay: Inhibition of MST1 (unknown origin)
[25] = target: T1, Histone-lysine N-methyltransferase SMYD3; assay: Binding affinity to recombinant human SMYD3 expressed in Escherichia coli at varying 3H SAM substrate concentration of upto 3.5 uM with 10 fold Km concentration by scintillation proximity assay
Method in brief: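 SPA, 10 nM SMYD3 methylating biotinylated MAP3K2 249–273 peptide with 3H-SAM in 20 mM Tris pH 9, 2.5 mM DTT, 0.01% Triton X-100; 40 min, 23 °C, GuHCl quench.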

## C[C@H]1CC(=O)Nc2cc(C(=O)NCCC3CC3)ccc2N1C(=O)N1CC2CC2C1 (some centres undefined)
[1]
  Kd: 0.097 µM
[2]
  inhibition: inactive
[3]
  IC50: > 20 µM
SUD4
  IC50: > 10 µM
[4]
  inhibition: inactive
[5]
  inhibition: inactive
[6]
  IC50: > 20 µM
[7]
  IC50: > 20 µM
[8]
  solubility kinetic: 363 µg/mL (≈ 915 µM)
[9]
  inhibition: inactive
[10]
  IC50: > 10 µM
[11]
  IC50: > 20 µM
[12]
  inhibition: Active
[13]
  inhibition: inactive
[14]
  inhibition: inactive
[15]
  IC50: > 20 µM
[16]
  -TdeltaS: -5 kcal/mol
  deltaS: 17 cal/mol.K
[17]
  IC50: > 20 µM
[18]
  inhibition: inactive
[19]
  inhibition: inactive
[20]
  inhibition: inactive
HaCaT
  IC50: > 10 µM
[21]
  IC50: > 20 µM
[22]
  deltaTm: 8.34 K
Homo sapiens
  Ratio IC50: 2
[23]
  IC50: > 20 µM
[24]
  IC50: > 20 µM
[25]
  IC50: Not Active
